Assays:
SARS-CoV-2 M^pro [1] = molecular target: T1, SARS-CoV-2 M^pro (Severe acute respiratory syndrome coronavirus 2, UniProt P0DTD1); experiment: Enzymatic reversibility assay; type: biochemical; conditions: 10 μM Mpro, 100 μM compound, 180 min
Procedure, shortened: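 Recombinant Mpro (10 μM), E. coli-expressed, held with 100 μM test compound for 180 min, then split into four portions given different numbers of ultrafiltration rounds. Retained protease diluted to 0.5 μM final; activity measured; triplicates averaged.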

SARS-CoV-2 M^pro [2] = molecular target: T1, SARS-CoV-2 M^pro; type: biochemical
SARS-CoV-2 M^pro [3] = molecular target: T1, SARS-CoV-2 M^pro; experiment: Mass spectrometry; type: binding; conditions: 2 μM protease, 15 μM compound, on ice 3 h
Procedure, shortened: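 Mpro–test compound mixture kept on ice for 3 h, then run on a quadrupole-TOF LC-MS/MS system. Raw mass signal deconvoluted to total intact protein mass to detect adduct formation. Protein was recombinant, E. coli-expressed.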

Vero cells = conditions: MTT
MDCK cells = conditions: MTT
SARS-CoV-2 = conditions: lungs and nose of SARS-CoV-2 infected mice; cited from earlier work

## NC(=S)N/N=C/c1ccc(-c2ccc(C(=O)O)c(O)c2)o1 [F8–B6, (E)-4-(5-((2-carbamothioylhydrazono)methyl)furan-2-yl)-2-hydroxybenzoic acid]
SARS-CoV-2 M^pro [1]
  Reversibility of inhibition after ultrafiltration: reversible inhibitor
SARS-CoV-2 M^pro [2]
  Mechanism of inhibition (overall, kinetic and mass spectrometry studies): reversible covalent inhibitor
SARS-CoV-2 M^pro [2]; enzymatic kinetic assay, 3 h preincubation, varied substrate
  Type of inhibition from Lineweaver-Burk plot: non-competitive inhibitor
SARS-CoV-2 M^pro [2]; incubation 5, 30, 180 min (Fig. S3A-C)
  Effect of prolonged incubation on inhibition: time-dependent increase of inhibition activity
SARS-CoV-2 M^pro [3]
  Covalent binding by LC-MS/MS: covalently bonded

## NC(=S)N/N=C/c1ccc(Cc2ccccc2)o1 [F8–B22, (E)-2-((5-benzylfuran-2-yl)methylene)hydrazine-1-carbothioamide]
SARS-CoV-2 M^pro [2]; ratio of IC50 values
  Potency relative to initial compound F8: 13 fold
Vero cells
  Cytotoxicity in Vero cells: low cytotoxicity
MDCK cells
  Cytotoxicity in MDCK cells: low cytotoxicity

## Cc1ccc(NC(=O)c2ccc(CN3CCN(C)CC3)cc2)cc1Nc1nc(-c2cccnc2)cs1 [Masitinib]
SARS-CoV-2
  Effect on coronavirus replication in infected mice: block the replication of coronavirus in the lungs and nose

— publication PMC9162962 (European Journal of Medicinal Chemistry, 2022)
